Results as given in ChEMBL document CHEMBL2424606, “Selective cytotoxicity, inhibition of cell cycle progression, and induction of apoptosis in human breast cancer cells by sesquiterpenoids from Inula lineariifolia Turcz” (Eur J Med Chem, 2013).
Calls of active or inactive are those of the source. The rule behind the calls is not given here.

Columns and labels:
MCF7 [1] = assay: Cytotoxicity against human MCF7 cells assessed as growth inhibition after 72 hrs by MTT assay; type: functional, cell-based; conditions: MCF7, 72 h
Outline: (§1)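 3×10³ cells/well exposed 72 h to compound at 0, 1, 5, 10, 25, 50 μM, DMSO as vehicle control. MTT (5 mg/mL solution) added for 2–4 h at 37°C. Formazan dissolved in DMSO, absorbance read at 570 nm. Viability is mean OD relative to DMSO wells. IC50 from three separate experiments.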

MDA-MB-231 [2] = assay: Cytotoxicity against human MDA-MB-231 cells assessed as growth inhibition after 72 hrs by MTT assay; type: functional, cell-based; conditions: MDA-MB-231, 72 h; outline: as §1
MCF-10A = assay: Cytotoxicity against human MCF10A cells assessed as growth inhibition after 72 hrs by MTT assay; type: cell-based; outline: as §1
MDA-MB-231 [3] = assay: Cell cycle arrest in human MDA-MB-231 cells assessed as accumulation at S phase at 2.5 uM after 24 hrs by propidium iodide staining-based flow cytometric analysis; type: functional
Outline: (§2)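 Cells (2–3×10⁵) exposed to test compound at 0, 1 or 2.5 μM for 24 h. Trypsinized, PBS-washed, fixed in 95% ethanol at 4 °C overnight, RNAse-treated, propidium iodide-stained. DNA content measured by flow cytometry for phase distribution.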

MDA-MB-231 [4] = assay: Induction of apoptosis in human MDA-MB-231 cells assessed as apoptotic index at 5 uM after 48 hrs by annexin V-FITC/propidium iodide staining-based flow cytometric analysis relative to control; type: functional
Outline: (§3)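 Treatment of 2–3×10⁵ cells with compound at 0, 1 or 5 μM for 48 h. Media plus cells collected, washed in serum-free medium, resuspended in Annexin V binding buffer. Stained with annexin V-FITC and propidium iodide 15 min in the dark at room temperature, then flow cytometry. Early (annexin only) and late (annexin+PI) apoptotic cells counted. Apoptotic index vs untreated cells. Means ± S.D., Student's t-test vs DMSO control.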

MDA-MB-231 [5] = assay: Cell cycle arrest in human MDA-MB-231 cells assessed as accumulation at G2/M phase after 24 hrs by propidium iodide staining-based flow cytometric analysis; type: functional; outline: as §2
MCF7 [6] = assay: Induction of apoptosis in human MCF7 cells after 48 hrs by annexin V-FITC/propidium iodide staining-based flow cytometric analysis; type: functional, cell-based; outline: as §3
MCF7 [7] = assay: Cell cycle arrest in human MCF7 cells assessed as accumulation at G2/M phase at 2.5 uM after 24 hrs by propidium iodide staining-based flow cytometric analysis; type: functional; outline: as §2
MDA-MB-231 [8] = assay: Induction of apoptosis in human MDA-MB-231 cells after 48 hrs by annexin V-FITC/propidium iodide staining-based flow cytometric analysis; type: functional, cell-based; outline: as §3
MDA-MB-231 [9] = assay: Cell cycle arrest in human MDA-MB-231 cells assessed as accumulation at G2/M phase at 2.5 uM after 24 hrs by propidium iodide staining-based flow cytometric analysis; type: functional; outline: as §2
MDA-MB-231 [10] = assay: Cell cycle arrest in human MDA-MB-231 cells assessed as accumulation at S phase after 24 hrs by propidium iodide staining-based flow cytometric analysis; type: functional; outline: as §2
MCF7 [11] = assay: Cell cycle arrest in human MCF7 cells assessed as accumulation at G2/M phase after 24 hrs by propidium iodide staining-based flow cytometric analysis; type: functional; outline: as §2
MCF7 [12] = assay: Induction of apoptosis in human MCF7 cells assessed as apoptotic index at 5 uM after 48 hrs by annexin V-FITC/propidium iodide staining-based flow cytometric analysis relative to control; type: functional; outline: as §3

| SMILES | IC50 (MCF7 [1]) | IC50 (MDA-MB-231 [2]) | IC50 (MCF-10A) | also measured |
| --- | --- | --- | --- | --- |
| C=C1C(=O)O[C@@H]2/C=C(\C)CC/C=C(\CO)C[C@@H](O)[C@@H]12 [DEACETYLOVATIFOLIN] | 6.9 µM | 13.8 µM | 45.7 µM | – |
| C=C1C[C@@H]2OC(=O)C(=C)[C@H]2C[C@@H]2[C@@H]1[C@@H](O)C[C@@]2(C)O | 13.7 µM | 21.1 µM | > 50 µM | – |
| C=C1C(=O)O[C@@H]2C[C@H](C)[C@@H]3[C@@H](OC(C)=O)C[C@H](O)[C@@]3(C)C[C@H]12 | 6.7 µM | 12.9 µM | > 50 µM | – |
| C[C@@H]1C2=C[C@H]3[C@@H](C[C@@]2(C)CC[C@@H]1O)OC(=O)[C@@H]3C | > 50 µM | > 50 µM | > 50 µM | – |
| C=C1C(=O)O[C@@H]2CC(C)=C3[C@@H](OC(C)=O)C[C@@](C)(O)[C@@H]3[C@@H](O)[C@H]12 | > 50 µM | > 50 µM | > 50 µM | – |
| C=C1C(=O)O[C@@H]2CC(C)=C3[C@@H](OC(C)=O)C[C@@](C)(O)[C@@H]3C[C@H]12 [INUCHINENOLIDE B] | 15.5 µM | 25.8 µM | > 50 µM | – |
| C=C1C(=O)O[C@H]2C[C@H](C)[C@@]34C[C@@]5(C(=O)O[C@H]6C=C(C)[C@H]7[C@@H](OC(C)=O)C[C@@](C)(O)[C@@H]7C[C@@H]65)[C@@H](C(C)=C3C[C@H]12)[C@@H]4OC(C)=O | 3.4 µM | 10.7 µM | > 50 µM | – |
| C=C1C(=O)O[C@@H]2CC(C)=C3[C@@H](C[C@H]12)[C@](C)(O)C[C@@H]3O | > 50 µM | > 50 µM | > 50 µM | – |
| C=C1C(=O)O[C@H]2C[C@H](C)[C@@]34C[C@@]5(C(=O)O[C@H]6C=C(C)[C@H]7[C@@H](OC(C)=O)C[C@@](C)(O)[C@@H]7C[C@@H]65)[C@@H](C(C)=C3C[C@H]12)[C@@H]4O | 7.8 µM | 16.5 µM | > 50 µM | – |
| C=C1C(=O)O[C@H]2C[C@H](C)[C@@]34C[C@@]5(C(=O)O[C@H]6C[C@@H](C)[C@@H]7[C@@H](OC(C)=O)C[C@H](O)[C@@]7(C)C[C@@H]65)[C@@H](C(C)=C3C[C@H]12)[C@@H]4O | 1.6 µM | 2.8 µM | 27.9 µM | Activity (MDA-MB-231 [3]): Active; fold change (FC) (MDA-MB-231 [4]): 14.2; Activity (MDA-MB-231 [5]): Dose-dependent effect; Activity (MCF7 [6]): Dose-dependent effect; Activity (MCF7 [7]): Active; Activity (MDA-MB-231 [8]): Dose-dependent effect; Activity (MDA-MB-231 [9]): Active; Activity (MDA-MB-231 [10]): Dose-dependent effect; Activity (MCF7 [11]): Dose-dependent effect; fold change (FC) (MCF7 [12]): 7.6 |
| CC(=O)O[C@H]1C(=O)[C@@]2(C)[C@H]([C@H](OC(=O)c3ccccc3)[C@]3(O)C[C@H](OC(=O)[C@H](O)[C@@H](NC(=O)c4ccccc4)c4ccccc4)C(C)=C1C3(C)C)[C@]1(OC(C)=O)CO[C@@H]1C[C@@H]2O [PACLITAXEL] | 0.0752 µM | 0.087 µM | 0.427 µM | – |
| CC(=O)O[C@H]1C=C(CCO)[C@@H](C)C[C@H]2OC(=O)[C@@H](C)[C@@H]12 | > 50 µM | > 50 µM | > 50 µM | – |
| C=C1C(=O)O[C@H]2C[C@H](C)[C@@]34C[C@@]5(C(=O)O[C@H]6/C=C(\C)CC/C=C(\CO)C[C@H](O)[C@@H]65)[C@@H](C(C)=C3C[C@H]12)[C@@H]4OC(C)=O | 3.7 µM | 5.7 µM | 26.4 µM | – |
| C=C1C(=O)O[C@H]2C=C(C)[C@@H]3[C@@H]([C@@H](O)[C@H]12)[C@](C)(O)C[C@@H]3OC(C)=O | 6.2 µM | 11.4 µM | > 50 µM | – |
| C=C1C(=O)O[C@H]2C[C@H](C)[C@H]3[C@@H](O)C[C@@](C)(O)[C@@]34O[C@H]4[C@H]12 | > 50 µM | > 50 µM | > 50 µM | – |
| C=C1C(=O)O[C@H]2C[C@@H](C)[C@@H]3C=CC(=O)[C@@]3(C)[C@@H](OC(C)=O)[C@H]12 [BIGELOVIN] | 2.1 µM | 2.3 µM | 26 µM | – |
